# From the M2OR odorant receptor database
# Assays:
# Details in all cases: stereoisomer not certain
# Or5p80 (Mus musculus) = molecular target: T1, Or5p80 (Mus musculus) (UniProt Q8VG42)
# T1 sequence (whole entry): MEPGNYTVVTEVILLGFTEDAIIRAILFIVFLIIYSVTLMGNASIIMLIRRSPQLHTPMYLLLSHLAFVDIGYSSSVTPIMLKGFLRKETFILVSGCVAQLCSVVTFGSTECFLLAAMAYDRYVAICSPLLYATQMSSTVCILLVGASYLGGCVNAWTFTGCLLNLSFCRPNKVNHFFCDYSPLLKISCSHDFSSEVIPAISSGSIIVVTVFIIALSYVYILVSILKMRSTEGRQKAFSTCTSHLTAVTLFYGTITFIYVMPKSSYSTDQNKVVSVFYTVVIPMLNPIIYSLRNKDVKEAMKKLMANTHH
# Summary of the method: (§1)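 Transient luciferase assays in mammalian cell lines were common, though methods varied by source. The values come from published papers and their supplementary material, with extra details from the original authors when needed. Responsive refers to a measured signal the original authors judged statistically different from baseline, and non-responsive (inactive) to the remainder.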
# Or7a40 (Mus musculus) = molecular target: T2, Or7a40 (Mus musculus) (UniProt Q9JHB2)
# T2 sequence (whole entry): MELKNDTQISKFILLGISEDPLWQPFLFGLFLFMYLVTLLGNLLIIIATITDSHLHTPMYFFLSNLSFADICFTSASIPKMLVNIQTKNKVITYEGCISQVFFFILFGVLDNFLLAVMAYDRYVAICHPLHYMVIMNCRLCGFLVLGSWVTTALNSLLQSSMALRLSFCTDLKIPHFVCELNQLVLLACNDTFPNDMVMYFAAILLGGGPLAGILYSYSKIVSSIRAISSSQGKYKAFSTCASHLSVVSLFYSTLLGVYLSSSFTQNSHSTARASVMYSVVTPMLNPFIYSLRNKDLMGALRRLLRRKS
# Summary of the method: as §1
# Or8b3 (Mus musculus) = Or8b3 (Mus musculus) (UniProt Q60886)
# Or8b3 (Mus musculus), sequence (Q60886 whole entry): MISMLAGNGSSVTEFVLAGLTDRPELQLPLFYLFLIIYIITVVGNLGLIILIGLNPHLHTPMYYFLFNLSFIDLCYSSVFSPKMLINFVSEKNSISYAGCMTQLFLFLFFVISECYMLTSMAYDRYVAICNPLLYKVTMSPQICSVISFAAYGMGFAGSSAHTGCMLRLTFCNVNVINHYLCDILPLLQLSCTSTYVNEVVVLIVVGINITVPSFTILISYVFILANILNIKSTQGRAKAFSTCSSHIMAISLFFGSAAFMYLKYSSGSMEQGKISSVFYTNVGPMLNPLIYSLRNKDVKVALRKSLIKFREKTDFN
# Summary of the method: as §1
# UniProt A2ASV2 = molecular target: UniProt A2ASV2
# UniProt A2ASV2, sequence (A2ASV2 as listed by the source): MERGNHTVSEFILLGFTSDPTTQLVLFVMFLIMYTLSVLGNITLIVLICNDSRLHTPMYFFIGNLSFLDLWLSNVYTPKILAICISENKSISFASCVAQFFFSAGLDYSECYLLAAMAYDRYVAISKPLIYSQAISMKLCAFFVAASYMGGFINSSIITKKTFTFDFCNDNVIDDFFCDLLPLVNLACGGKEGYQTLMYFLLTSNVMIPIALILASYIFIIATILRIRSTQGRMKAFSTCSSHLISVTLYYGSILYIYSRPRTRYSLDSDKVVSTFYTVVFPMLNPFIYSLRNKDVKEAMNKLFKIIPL
# Summary of the method: as §1
# Q8VF87 A279V = test system: Q8VF87 A279V
# Summary of the method: as §1
# Q8VF87 E162D = test system: Q8VF87 E162D
# Summary of the method: as §1
# Q8VF87 I202L = test system: Q8VF87 I202L
# Summary of the method: as §1
# Q8VF87 L210I = test system: Q8VF87 L210I
# Summary of the method: as §1
# [1] = test system: Q8VF87 V108T E162D V184F I202L L210I A279V
# Summary of the method: as §1
# [2] = test system: Q8VF87 V108T E162D V184F I202L L210I
# Summary of the method: as §1
# [3] = test system: Q8VF87 V108T E162D V184F I202L
# Summary of the method: as §1
# Q8VF87 V108T E162D V184F = test system: Q8VF87 V108T E162D V184F
# Summary of the method: as §1
# Q8VF87 V108T E162D = test system: Q8VF87 V108T E162D
# Summary of the method: as §1
# Q8VF87 V108T = test system: Q8VF87 V108T
# Summary of the method: as §1
# Q8VF87 V184F = test system: Q8VF87 V184F
# Summary of the method: as §1
# Q8N628 T20A L289V = test system: Q8N628 T20A L289V
# Summary of the method: as §1
# Q8NGC2 A119T = test system: Q8NGC2 A119T
# Summary of the method: as §1
# Q8NGH7 D88N = test system: Q8NGH7 D88N
# Summary of the method: as §1
# UniProt A0PK57 = molecular target: UniProt A0PK57
# UniProt A0PK57, sequence (A0PK57 as listed by the source): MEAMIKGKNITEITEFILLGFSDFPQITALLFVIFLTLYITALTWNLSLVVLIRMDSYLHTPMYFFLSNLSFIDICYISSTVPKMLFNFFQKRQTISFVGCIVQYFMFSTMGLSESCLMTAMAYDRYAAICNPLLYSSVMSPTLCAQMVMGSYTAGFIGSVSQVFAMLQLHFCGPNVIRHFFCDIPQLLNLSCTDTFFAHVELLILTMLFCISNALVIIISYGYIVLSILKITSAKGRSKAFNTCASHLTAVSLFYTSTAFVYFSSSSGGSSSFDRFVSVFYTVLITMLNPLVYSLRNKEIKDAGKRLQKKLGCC
# Summary of the method: as §1
# 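Also: active if original authors judged signal statistically different from baseline.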
smiles,measurement,setting,value
CCCCC(=O)CC,odorant receptor agonist call,Or5p80 (Mus musculus),inactive
same,odorant receptor agonist call,Or7a40 (Mus musculus),inactive
CCCCCOC(=O)CCCCC,odorant receptor agonist call,Or5p80 (Mus musculus),inactive
same,odorant receptor agonist call,Or7a40 (Mus musculus),inactive
CC12CCC(CC1=O)C2(C)C (stereo not given),odorant receptor agonist call,Or5p80 (Mus musculus),inactive
same,odorant receptor agonist call,Or7a40 (Mus musculus),inactive
O=c1ccc2ccccc2o1,odorant receptor agonist call,Or5p80 (Mus musculus),active
same,odorant receptor agonist call,Or7a40 (Mus musculus),inactive
same,odorant receptor agonist call,Or8b3 (Mus musculus),active
same,odorant receptor agonist call,UniProt A2ASV2,active
CCCCOC=O,odorant receptor agonist call,Or5p80 (Mus musculus),inactive
same,odorant receptor agonist call,Or7a40 (Mus musculus),inactive
CCC(=O)O,odorant receptor agonist call,Or5p80 (Mus musculus),inactive
same,odorant receptor agonist call,Or7a40 (Mus musculus),inactive
CCCC(C)=O,odorant receptor agonist call,Or5p80 (Mus musculus),inactive
same,odorant receptor agonist call,Or7a40 (Mus musculus),inactive
CCC(S)C(C)CO (stereo not given),odorant receptor agonist call,Q8VF87 A279V,inactive
same,odorant receptor agonist call,Q8VF87 E162D,inactive
same,odorant receptor agonist call,Q8VF87 I202L,inactive
same,odorant receptor agonist call,Q8VF87 L210I,inactive
same,odorant receptor agonist call,[1],inactive
same,odorant receptor agonist call,[2],inactive
same,odorant receptor agonist call,[3],inactive
same,odorant receptor agonist call,Q8VF87 V108T E162D V184F,inactive
same,odorant receptor agonist call,Q8VF87 V108T E162D,inactive
same,odorant receptor agonist call,Q8VF87 V108T,inactive
same,odorant receptor agonist call,Q8VF87 V184F,inactive
CC(C)=CCCC(C)CCO (stereo not given),odorant receptor agonist call,Or5p80 (Mus musculus),inactive
same,odorant receptor agonist call,Or7a40 (Mus musculus),inactive
C=CCOC(=O)CCCCCC,odorant receptor agonist call,Or5p80 (Mus musculus),inactive
same,odorant receptor agonist call,Or7a40 (Mus musculus),inactive
O=C1CCOc2ccccc21,odorant receptor agonist call,Or5p80 (Mus musculus),inactive
same,odorant receptor agonist call,Or7a40 (Mus musculus),inactive
same,odorant receptor agonist call,Or8b3 (Mus musculus),inactive
same,odorant receptor agonist call,UniProt A2ASV2,inactive
C=C(C)C1CCC(C)C(=O)C1 (stereo not given),odorant receptor agonist call,Or5p80 (Mus musculus),inactive
same,odorant receptor agonist call,Or7a40 (Mus musculus),inactive
O=C(c1ccccc1)c1ccccc1,odorant receptor agonist call,Or5p80 (Mus musculus),inactive
same,odorant receptor agonist call,Or7a40 (Mus musculus),inactive
CCCCCC(=O)CC,odorant receptor agonist call,Or5p80 (Mus musculus),inactive
same,odorant receptor agonist call,Or7a40 (Mus musculus),inactive
CCCCCCCCCS,odorant receptor agonist call,Or5p80 (Mus musculus),inactive
same,odorant receptor agonist call,Or7a40 (Mus musculus),inactive
CCCCC(C)=O,odorant receptor agonist call,Or5p80 (Mus musculus),inactive
same,odorant receptor agonist call,Or7a40 (Mus musculus),inactive
COc1cc(C(=O)O)ccc1O,odorant receptor agonist call,Or5p80 (Mus musculus),inactive
same,odorant receptor agonist call,Or7a40 (Mus musculus),inactive
CCCCCCC=CCCC=O,odorant receptor agonist call,Q8N628 T20A L289V,inactive
same,odorant receptor agonist call,Q8NGC2 A119T,inactive
same,odorant receptor agonist call,Q8NGH7 D88N,inactive
CCCCCC1=C(C)CCC1=O,odorant receptor agonist call,Or5p80 (Mus musculus),inactive
same,odorant receptor agonist call,Or7a40 (Mus musculus),active
CC1CCCCCCCCCCCCC(=O)C1 (stereo not given),odorant receptor agonist call,UniProt A0PK57,inactive
CCCCCCC(C)=O,odorant receptor agonist call,Or5p80 (Mus musculus),inactive
same,odorant receptor agonist call,Or7a40 (Mus musculus),inactive
c1ccccc1,odorant receptor agonist call,Or5p80 (Mus musculus),inactive
same,odorant receptor agonist call,Or7a40 (Mus musculus),inactive
CCCCCCOC(C)=O,odorant receptor agonist call,Or5p80 (Mus musculus),inactive
same,odorant receptor agonist call,Or7a40 (Mus musculus),inactive
CC(=O)OCC=C(C)C,odorant receptor agonist call,Or5p80 (Mus musculus),inactive
same,odorant receptor agonist call,Or7a40 (Mus musculus),inactive
CCCCCC=O,odorant receptor agonist call,Or5p80 (Mus musculus),inactive
same,odorant receptor agonist call,Or7a40 (Mus musculus),inactive
CCCCCCCCCCO,odorant receptor agonist call,Or5p80 (Mus musculus),inactive
same,odorant receptor agonist call,Or7a40 (Mus musculus),inactive
